In PMC3902942 (Nucleic Acids Research, 2013):

How the values were obtained:
[1] = system: PU.1-λB complex (PU.1 ETS domain on immobilized λB site hairpin); test: Biosensor-SPR PU.1-DNA complex inhibition; assay type: binding, murine
How it was run: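 Murine PU.1 ETS domain (residues 167–272), expressed in E. coli, on a Biacore T200 biosensor. 5′-Biotinylated λB-site hairpin DNA immobilised on CM4 chips. Protein injected at constant 100 nM to saturate DNA sites, with graded compound concentrations added to the protein solution. Loss of protein signal plotted against compound concentration. Transition midpoint taken as IC50.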

[2] = biological target: λB site DNA hairpin duplex; test: Biosensor-SPR direct binding of compounds to immobilized λB site DNA hairpin; settings: read-out: KD for the λB site

**Q.** Which IC50 ([1]; read-out: IC50 of PU.1 binding inhibition) does the source give for `N=C(N)c1ccc(-c2ccc(-c3ccc(C(=N)N)cc3)[se]2)cc1` [DB1213] here?
**A.** ~1.5 µM

**Q.** Which results are given for `N=C(N)c1ccc(-c2ccc(-c3ccc(C(=N)N)cc3)o2)cc1` [DB75, furamidine]?
**A.** Inhibition of PU.1 binding (in words) [1]: does not inhibit PU.1 binding; Kd [2]: 0.53 µM
